CHRM5 agonist: CHRM5 agonism in calcium assay | P08912 | CHO-K1 hM5 cells, Fluo-8 calcium fluorescence; 0% DMSO wells, 100% maximal acetylcholine response | activation, % at 3 µM | 360,000 compounds, 0.19% hits | AID 624037;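 active means activation above the run's mean over test compounds plus 3 SD, cut at about 23% in these data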;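 further: signal is peak over basal fluorescence ratio across the kinetic read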
M5 antag: CHRM5 antagonism in calcium assay; 360,000 compounds, 0.59% hits; P08912; inhibition, % at 3 µM; AID 624040; CHO-hM5 cells, Fluo-8 calcium fluorescence, ACh EC80;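 active means inhibition above a per-plate cutoff, the mean of that plate's test compounds plus 3 SD, cut at about 27% in these data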;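 further: 0% = acetylcholine EC80 with DMSO and 100% = DMSO without agonist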
CHRM1 PAM: human CHRM1 positive allosteric modulation | P11229 | CHO-K1 hM1, Fluo-8 calcium fluorescence, ACh EC20; 0% = ACh EC20, 100% = maximal ACh | activation, % at 3 µM | 360,000 compounds, 0.088% hits; in the data active means activation above about 19%, passing the limit was not always enough
Target sequence (P11229 whole entry, looked up): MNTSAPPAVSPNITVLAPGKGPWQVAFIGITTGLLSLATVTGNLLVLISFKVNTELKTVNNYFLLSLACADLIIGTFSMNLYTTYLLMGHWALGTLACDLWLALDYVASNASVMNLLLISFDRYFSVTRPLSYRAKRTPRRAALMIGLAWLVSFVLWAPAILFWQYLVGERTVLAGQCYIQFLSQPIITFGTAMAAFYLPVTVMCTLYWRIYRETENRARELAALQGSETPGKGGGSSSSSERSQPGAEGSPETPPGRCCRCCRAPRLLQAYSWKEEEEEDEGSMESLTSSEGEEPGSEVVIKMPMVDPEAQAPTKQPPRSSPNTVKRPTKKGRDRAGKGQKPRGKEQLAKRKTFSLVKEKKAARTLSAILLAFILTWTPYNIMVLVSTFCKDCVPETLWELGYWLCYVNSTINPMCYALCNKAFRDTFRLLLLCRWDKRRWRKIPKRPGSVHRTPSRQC
CHRM5 PAM: potentiates acetylcholine response at human M5 receptor; P08912; CHO-K1 hM5, Fluo-8 calcium, ACh EC20 PAM; 0% = ACh EC20, 100% = ACh EC100; activation, % at 3 µM; 360,000 compounds, 0.3% hits; AID 624038;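 active means activation above the run cutoff, the mean activation of all test compounds plus 3 SD, cut at about 18% in these data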
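System: CHO-K1 hM5 cells. Reagent: acetylcholine, EC20 level. Compound dosing: single dose, 3 µM nominal final test concentration. Timing: Post-acetylcholine fluorescence recording 140 s. Detection: Fluo-8 calcium fluorescence. Read-out: % activation, ACh-normalized. Benchmarks: ACh EC20 and EC100 wells. Repeats: singlicate, one well per test compound.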
CHRM1 antagonist: human CHRM1 antagonism. CHO-K1 hM1, Fluo-8 calcium fluorescence, ACh EC80 antagonist. AID 588852. 360,000 compounds, 1.3% hits. inhibition, % at 3 µM. P11229;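 active means percent inhibition above its own plate's cutoff, namely the mean of that plate's compound wells plus 3 SD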;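 further: peak over basal fluorescence ratio during 140 s after agonist addition; 0% = ACh EC80 plus DMSO and 100% = DMSO alone without agonist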
M1 ag: agonists of human M1 muscarinic receptor; P11229; CHO-K1 hM1, Fluo-8 calcium fluorescence, agonist mode; 0% DMSO, 100% acetylcholine EC100; activation, % at 3 µM; 360,000 compounds, 0.33% hits; AID 588814;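 active means activation above the run's mean compound activation plus 3 SD, cut at about 16% in these data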;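 further: peak over basal fluorescence ratio within a 140 s kinetic read after compound addition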
* = called active by the depositor; . = not tested or not shown. Shown are actives, neighbours in structure and some others; about 2.2% of the full set was active somewhere.

SMILES	CHRM5 agonist	M5 antag	CHRM1 PAM	CHRM5 PAM	CHRM1 antagonist	M1 ag
CCOC(=O)C1CCCN(CCC(=O)Nc2cccc(C)c2)C1 (stereo unspecified)	-4	4	-19	-2	13	43*
Cc1ccc(NS(=O)(=O)c2ccc(-n3cccn3)cc2)cc1F	5	14	-7	-5	10	1
O=C(COc1ccc2ccccc2c1Br)Nc1ccncc1	4	29*	-6	-17	30*	5
CCCOc1ccc(F)cc1-c1cc(C(=O)NCc2cccs2)[nH]n1	-3	10	0	-4	-10	-7
CCOC(=O)CN(C(=O)c1snc(C(N)=O)c1N)C(C(=O)NCCC(C)C)c1ccc(C)cc1 (stereo unspecified)	0	3	1	-2	-6	-3
Cc1cc(C(=O)N/N=C/c2c(C)nn(-c3ccccc3)c2C)n[nH]1	-2	-13	8	19*	-19	-3
CCN1/C(=C/c2ccc3ccccc3[n+]2CC)C=Cc2ccccc21	0	29*	-11	-13	48*	2
O=C(O)CCn1cc(/C=C\C(=O)c2ccc(Cl)cc2)c(-c2cccc(Br)c2)n1	-3	-2	-2	-3	10	-8
CCc1nc2ccc(C(=O)NCCN3CCCC3)cn2c1N(C)Cc1ccc(OC)cc1	-3	-5	-28	-7	45*	-10
Cc1ccc(-c2nc(CSCC(=O)N3CCN(c4ccccn4)CC3)c(C)o2)cc1	8	7	-27	-21	33*	-3
CCN1C(=O)CC2(C[N+]3(C)CCC2CC3)C1=O (stereo unspecified)	-6	53*	-15	-17	37	-3
CC1(C)CN(c2ccc(Br)cc2)C(=O)[C@H]1CC(=O)Nc1ccccc1	0	5	3	2	-12	-4
COc1ccc(Cl)cc1NC(=O)C[n+]1cccc(C)c1	-3	8	3	-4	-6	-7
CCOCCCNC(=O)CNC(=S)N(Cc1ccc(C)cc1)Cc1ccco1	-4	12	7	1	-12	-2
CN(C(=O)COc1ccccc1C(=O)NCCOc1ccccc1)c1ccccc1	3	43*	-22	-19	50*	-2
COc1ccc([C@H]2CN(c3ccc(OC)cc3)C(=O)[C@@H]2CC(=O)Nc2ccccc2)cc1	-1	-2	0	-2	-4	-3
CCOC(=O)N1CCC(N2Cc3cccc(C(=O)NCc4ccccn4)c3C2=O)CC1	-1	0	-22	-7	28*	-10
Cc1cccc(NC(=O)CSc2nnc(-c3cc(C)n(-c4ccccc4)c3C)o2)c1C	-4	3	3	0	-2	-4
Cn1nc(C(F)(F)F)c(/C=N/OC(=O)c2ccccc2Cl)c1SCc1ccccc1Cl	-7	-4	-28	-16	33*	-7
O=C(O)c1cc(N/N=C/C=C/c2ccccc2)ccc1Cl	1	8	2	-2	-1	-5
CC(=O)N(C)c1ccc(NC(=O)Nc2ccccc2C)cc1	-2	-6	-1	1	-2	-2
CCC(C)[C@H](NC(=O)[C@@H]1Cc2c([nH]c3ccccc23)C2c3ccccc3C(=O)N21)C(=O)NCC1CCCO1 (stereo partly specified)	1	6	-2	-5	-2	-3
CC1(c2ccc(OC(F)F)cc2)NC(=O)N(CC(=O)Nc2ccc(F)cc2)C1=O (stereo unspecified)	24*	9	6	-5	5	29*
CCCS(=O)(=O)N1CCC(C(=O)N2CCCC2)CC1	-1	11	-2	21*	9	2
N#Cc1ccccc1OCCCN1CCC(Cc2ccccc2)CC1	-24	10	-28	-15	35*	-7
N[C@@H](CO)c1nnc([C@H](CC(=O)O)NC(=O)C2CCNCC2)o1	-1	3	12	3	-8	-1
Cc1ccc(CNC(=O)COC(=O)c2ccc(S(=O)(=O)N3CCCC3)cc2)cc1	-8	2	-6	22*	9	-5

Screening results deposited in PubChem BioAssay by The Scripps Research Institute Molecular Screening Center.
